From PubChem
A selection: hits, their analogues and other compounds. The true share with any hit is near 3.5%.
MrgX1 antag = antagonists of human MrgX1 receptor, primary screen, HEK293 cells, Fluo-4 calcium flux; Mas-related G-protein coupled receptor member X1 (Homo sapiens), Q96LB2; B-score at 10 µM; BAM8-22 antagonism; stronger effect = lower value; hit rate 1.3% among 310,000;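 active means calcium-response B-score plate-corrected more than 3 library SD below zero, starting fluorescence within 5 deviations, no agonist response on first addition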;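 further: peak minus trough fluorescence over baseline after final BAM8-22 challenge near maximal dose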
Target sequence (Q96LB2 whole entry, looked up): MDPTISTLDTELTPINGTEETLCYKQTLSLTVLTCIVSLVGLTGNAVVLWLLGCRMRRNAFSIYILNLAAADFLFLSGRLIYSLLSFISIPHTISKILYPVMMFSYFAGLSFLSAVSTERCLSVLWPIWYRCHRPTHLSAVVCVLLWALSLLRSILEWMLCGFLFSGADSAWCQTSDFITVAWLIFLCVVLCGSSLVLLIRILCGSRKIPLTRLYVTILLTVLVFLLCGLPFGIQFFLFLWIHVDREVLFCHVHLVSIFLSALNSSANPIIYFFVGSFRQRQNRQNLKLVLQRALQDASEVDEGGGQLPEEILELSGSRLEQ
RGS4 pot = RGS4 potentiators or activators, primary screen, cell-based, HEK293 M3R inducible RGS4, calcium flux; carbachol calcium flux Fluo4; stronger effect = lower value; hit rate 0.92% among 310,000; B-score at 10 µM;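 active means B-score of the integrated calcium signal more than 4 SD below the library mean, with starting fluorescence not abnormally high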;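 further: negative B-score means reduced calcium response which marks RGS4 activation or potentiation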
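Assay system: HEK293 FlpIn-TREx cells, stable M3R, doxycycline-inducible RGS4 / Probe or stimulus: carbachol, ECmax concentration / Times: overnight RGS4 induction, 30 min dye load 37 °C, 20 min compound RT / Signal: kinetic calcium fluorescence imaging with Fluo4-AM dye, 2 µM / Measure: Agonist-evoked peak-minus-minimum fluorescence over baseline, integrated ratio, B score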
MrgX1 agonist = agonists of human MrgX1 receptor, primary screen, HEK293 cells, Fluo-4 calcium flux | hit rate 0.44% among 310,000 | AID 588627, 2011 | B-score at 10 µM | Fluo-4 calcium fluorescence, agonist mode; stronger effect = higher value | Mas-related G-protein coupled receptor member X1 (Homo sapiens), Q96LB2;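 active means calcium response B-score plate-corrected fluorescence ratio at least 3 library SD, with starting fluorescence B-score inside 5 SD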
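Assay system: stable human MrgX1 HEK293 cell line. Quantity: 15,000 cells per well. Schedule: cells plated overnight, dye loaded 0.5 h 37 °C, 0.5 h room temperature. Detection: Fluo-4 NW calcium-flux fluorescence, kinetic read. Read-out basis: peak-minus-minimum fluorescence over baseline, converted to B scores. Control set: positive and negative control wells on each plate.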
MrgX1 PAM = positive allosteric modulators of MrgX1, primary screen, HEK293 cells, Fluo-4 calcium flux; Mas-related G-protein coupled receptor member X1 (Homo sapiens), Q96LB2; FDSS; stronger effect = higher value; B-score at 10 µM; hit rate 0.63% among 310,000;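 active means plate-corrected calcium response at least 3 library SD above typical, normal starting fluorescence, not activating the receptor alone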;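 further: compound read alongside a low EC10 to EC30 dose of BAM8-22 agonist; peak minus trough fluorescence over baseline measured at the second addition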
RGS4 block = RGS4 inhibitors, primary screen, cell-based, HEK293 M3R inducible RGS4, calcium flux | hit rate 0.45% among 310,000 | Fluo-4 calcium flux; stronger effect = higher value; triggered by carbachol at its EC20 | Regulator of G-protein signaling 4 (Homo sapiens), P49798 | B-score at 10 µM;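 active means B-score, a plate-corrected calcium signal, over three deviations above library mean, with baseline fluorescence within five deviations of library mean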;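 further: RGS4 expression induced by doxycycline in cells with stable M3 receptor; B-score is computed from the integrated fluorescence ratio over baseline after carbachol; higher B-score means a larger calcium signal and so more RGS4 inhibition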
Target sequence (P49798 whole entry, looked up): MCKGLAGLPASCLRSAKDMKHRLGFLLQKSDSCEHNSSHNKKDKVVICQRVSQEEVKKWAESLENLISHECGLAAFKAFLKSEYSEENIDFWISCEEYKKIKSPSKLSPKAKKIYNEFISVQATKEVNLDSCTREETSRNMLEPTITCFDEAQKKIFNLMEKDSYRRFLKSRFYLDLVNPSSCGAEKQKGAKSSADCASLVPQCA
RGS4 activ val = reduced carbachol calcium response, RGS4-induced M3R cells, confirmation, RGS4 activator project, cell-based, HEK293 M3R/RGS4 inducible, calcium flux, duplicate; shares compounds with RGS4 pot; carbachol calcium flux Fluo4; inhibition, % at 10 µM; hit rate 89% among 1,100;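 active means inhibition above 3 SD of the buffer control wells, cut at about 41% in these data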;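 further: signal is the integrated peak-minus-minimum Fluo4 fluorescence over baseline ratio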
M3R Ca counter = activity in cells without induced RGS4 expression. shares compounds with RGS4 pot. HEK293 M3R non-induced RGS4, Fluo4 calcium flux; after carbachol challenge at its EC90. inhibition, % at 10 µM. hit rate 82% among 1,100. AID 602283;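 active means inhibition exceeding 3 SD of buffer-only control wells, cut at about 26% in these data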;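 further: percent drop in integrated peak-minus-baseline over baseline Fluo4 ratio after carbachol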
The depositor's hits bear a star; i = inactive; . = no result given.

SMILES	MrgX1 antag	RGS4 pot	MrgX1 agonist	MrgX1 PAM	RGS4 block	RGS4 activ val	M3R Ca counter
COc1cc2c(cc1Cl)/C(=C\CCN(C)C)c1ccccc1S2	i	-9.7*	i	i	i	92*	67*
Cc1ccc(C)c(N2CCN(C(=O)c3cc4c(C)nc5ccccc5c4o3)CC2)c1	i	-8.5*	i	i	i	89*	68*
COc1ccc(-c2cc(C(=O)N3CCCCCC3)c3ccccc3n2)c(OC)c1	i	i	i	i	i	.	.
CCN(C(=O)Cc1c(C(=O)O)n(C)c2ccccc12)c1cc(OC)ccc1OC	i	i	i	i	i	.	.
O=C(NC(=S)Nc1ccc(CN2CCOCC2)cc1)c1ccc(-c2cccc(Cl)c2)o1	i	-9.9*	i	i	i	94*	91*
CCN(CC)CCCOC(=O)C(c1ccccc1)c1ccccc1	-6.2*	-10*	i	i	i	94*	94*
Cc1ccc(N/N=C(/Sc2nnnn2-c2ccccc2)C(=O)c2ccccc2)cc1	i	-16*	i	i	i	0	0
O=C(c1cnc2n(c1=O)CCS2)N1CCN(c2ccc([N+](=O)[O-])cc2)CC1	i	i	i	i	i	.	.
COc1cc(OC)cc(C(=O)/C=C2\Sc3ccccc3N2C)c1	i	i	i	i	i	.	.
CCOC(=O)c1cc2c(ccn2C)n1Cc1ccccc1C	i	-8.8*	i	i	i	84*	40*
CCOc1cc2sc(N3CCC(C(=O)NCCCN4CCCC4=O)CC3)nc2cc1Br	i	-9.4*	i	i	i	48*	84*
Cc1ccc2c(c1)SC1=NC(c3ccccc3)(C(F)(F)F)NC(=O)N12 (centres undefined)	i	i	i	i	i	.	.
CC(C)CCN1C(=O)c2cccc3c(N)ccc(c23)C1=O	i	-7.8*	i	i	i	99*	95*
O=C(COC(=O)c1ccc(Cl)nc1)NCCC1=CCCCC1	i	i	i	i	i	.	.
C[n+]1cccc(C2C(C#N)=C(N)Oc3c2ccc2ccccc32)c1 (centres undefined)	i	i	i	i	i	.	.
COc1cc2c(cc1OC)CN(S(C)(=O)=O)CC2	i	i	i	i	i	.	.
CCOC(=O)C1(CCCc2ccccc2)CCN(Cc2nccn2CC)CC1	i	-11*	i	i	i	92*	84*
CC(C)CNC(=O)c1cc2nc(C3CC3)cc(C(F)(F)F)n2n1	i	i	i	i	i	.	.
COc1ccc(/C=N/NC(=O)c2ccccc2OCc2ccccc2)c(OC)c1	i	-11*	i	i	i	94*	76*
O=C(NC(=S)N(CCO)Cc1ccccc1)c1ccc(F)cc1Cl	i	i	i	i	i	.	.
CCCC(=O)NC(=S)Nc1cccc(Cl)c1N1CCCCC1	i	-8.9*	i	i	i	94*	64*
COc1cccc(CNc2ccccn2)c1O	i	i	i	i	i	.	.
COc1ccc(/C=C/C(=O)CC(O)(c2ccccc2)C(F)(F)F)cc1 (centres undefined)	i	i	i	i	i	.	.
COc1ccc(/C=C/c2cccc[n+]2C)c(O)c1	i	i	i	i	i	.	.
Cc1cc(SCC(=O)c2ccccc2)n2nc(C)nc2n1	i	-9*	i	i	i	0	0
SMILES	MrgX1 antag	RGS4 pot	MrgX1 agonist	MrgX1 PAM	RGS4 block	RGS4 activ val	M3R Ca counter
Cc1ccccc1Cc1c(C)nc2nc(SCC(=O)NCCCN3CCCCC3)nn2c1C	i	-9.6*	i	i	i	74*	43*
CCOc1ccc(Oc2ccc(-c3nnc(-c4ccccc4)o3)cc2[N+](=O)[O-])cc1	i	i	i	i	i	.	.
O=C(Nc1c(C(=O)N2CCOCC2)cnn1-c1ccccc1)c1ccc(F)cc1	i	i	i	i	i	.	.
c1cc2c3c(cccc3c1)NC1(CCCCCC1)N2	i	i	i	i	i	.	.
CC(=O)/C(=N/Nc1ccccc1[N+](=O)[O-])N1CCCc2ccccc21	i	-11*	i	i	i	93*	89*
CCNCc1ccc(OCc2cccs2)c(OCC)c1	i	-8.9*	i	i	i	62*	0
CCOC(=O)CN(C(=O)c1ccccc1[N+](=O)[O-])C(C)(C)C	i	i	i	i	i	.	.
COc1ccccc1OC(C)C(=O)Nc1nc(-c2ccc(S(=O)(=O)N3CCOCC3)cc2)cs1 (centres undefined)	i	i	i	i	i	.	.
CCCN1CCN(CCCNC(=O)Cn2nc(C)n3c(cc4cc(F)ccc43)c2=O)CC1	i	i	i	i	i	.	.
CC(C)c1cc(-c2cc(C(=O)NCc3ccccc3)on2)nc(NCC2CC2)n1	i	-8.4*	i	i	i	92*	92*
CN(C)S(=O)(=O)c1ccc(NC(=O)CNc2cc(S(=O)(=O)N3CCCC3)ccc2OCC(F)(F)F)cc1	i	i	i	i	i	.	.
CN(C)CCN(C(=O)c1ccc(C(=O)c2ccccc2)cc1)c1nc2cc3c(cc2s1)OCCO3	i	-9.1*	i	i	i	90*	74*
Cc1cc(OCC(=O)Nc2nnc(C3CC3)s2)ccc1[N+](=O)[O-]	i	i	i	i	i	.	.
O=C1C=C(N2CCCCCC2)C2(CCCCC2)O1	i	-8.4*	i	i	i	66*	0
CCOC(=O)c1cc(NC(=O)Cc2ccc(S(=O)(=O)N3CCOCC3)s2)cc(C(=O)OCC)c1	i	-8*	i	i	i	64*	36*
COc1cccc(NC(=O)CN(C)C(=O)c2cc(-c3ccc(F)cc3)nc3ccccc23)c1	i	-7.6*	i	i	i	86*	64*
COc1cccc(-c2nn(-c3ccccc3)cc2CN(C)C(C)c2ccon2)c1 (centres undefined)	i	i	i	i	i	.	.
